In ChEMBL document CHEMBL1157639, “Identification of inhibitors of drug-resistant Candida albicans strains from a library of bicyclic peptidomimetic compounds” (2010):

What was measured:
[1] = molecular target: Secreted aspartic protease 2 (Candida albicans) (UniProt P0CS83); assay: Inhibition of Candida albicans SAP2 at 10 uM by spectrophotometry relative to pepstatin A
Method in brief: (§1)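 Sample was mixed with 1% (w/v) BSA substrate in 50 mM sodium citrate, pH 3.2, plus SAP2 protease (1 μg/mL stock solution) and incubated 30 min at 37 °C. The reaction was stopped with 10% TCA, kept 30 min on ice, and centrifuged; supernatant A280 was read. Percent inhibition was taken from ΔOD, with control proteinase minus proteinase plus pepstatin A set as 100%.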

[2] = molecular target: Secreted aspartic protease 2 (Candida albicans) (UniProt P0CS83); assay: Inhibition of Candida albicans SAP2 at 10 uM by spectrophotometry; method in brief: as §1

Chain of Secreted aspartic protease 2 (Candida albicans) (P0CS83 57-398 limits assumed): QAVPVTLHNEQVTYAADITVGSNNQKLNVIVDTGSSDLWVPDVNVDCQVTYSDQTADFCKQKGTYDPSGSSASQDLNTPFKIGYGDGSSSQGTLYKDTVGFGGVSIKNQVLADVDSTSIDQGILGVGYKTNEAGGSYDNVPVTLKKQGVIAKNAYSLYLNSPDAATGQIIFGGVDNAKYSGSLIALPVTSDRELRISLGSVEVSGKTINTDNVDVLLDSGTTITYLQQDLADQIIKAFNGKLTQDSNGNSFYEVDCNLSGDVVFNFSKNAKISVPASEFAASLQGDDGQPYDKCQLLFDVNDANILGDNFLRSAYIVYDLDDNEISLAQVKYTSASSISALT

Row | SMILES | inhibition [1] [%] | inhibition [2] [%]
1 | CCOC(=O)C1CCN(C(=O)[C@@H]2O[C@@]3(c4ccccc4)CN(C(c4ccccc4)c4ccccc4)C[C@@H]2O3)CC1 | 23 | 6
2 | O=C([C@@H]1O[C@@H]2O[C@H]1C(=O)N(Cc1ccccc1)[C@H]2Cc1ccccc1)N1CCOCC1 | 40 | 13
3 | CCOC(=O)C1CCN(C(=O)[C@@H]2O[C@@]3(c4ccccc4)CN(C(c4ccccc4)c4ccccc4)C(=O)[C@@H]2O3)CC1 | 19 | 5
4 | CCCNC(=O)[C@@H]1O[C@@H]2O[C@H]1C(=O)N(Cc1ccccc1)[C@H]2Cc1ccccc1 | 73 | 36
5 | CNC(=O)[C@@H]1O[C@@H]2O[C@H]1C(=O)N(Cc1ccccc1)[C@H]2Cc1ccccc1 | 87 | 29
6 | O=C(NCC(F)(F)F)[C@@H]1O[C@@]2(c3ccccc3)CN(C(c3ccccc3)c3ccccc3)C[C@@H]1O2 | 12 | 3
7 | CCCCNC(=O)[C@@H]1O[C@@H]2O[C@H]1C(=O)N(Cc1ccccc1)[C@H]2Cc1ccccc1 | 42 | 8
8 | O=C(NCC(F)(F)F)[C@@H]1O[C@@H]2O[C@H]1C(=O)N(Cc1ccccc1)[C@H]2Cc1ccccc1 | 42 | 8
9 | CCCCCCNC(=O)[C@@H]1O[C@@H]2O[C@H]1C(=O)N(Cc1ccccc1)[C@H]2Cc1ccccc1 | 42 | 8
10 | O=C([C@@H]1O[C@@]2(c3ccccc3)CN(C(c3ccccc3)c3ccccc3)C(=O)[C@@H]1O2)N1CCN(CCO)CC1 | 19 | 5
11 | O=C([C@@H]1O[C@@]2(c3ccccc3)CN(C(c3ccccc3)c3ccccc3)C[C@@H]1O2)N1CCCCC1 | 23 | 6
12 | CCCCNC(=O)[C@@H]1O[C@@]2(c3ccccc3)CN(C(c3ccccc3)c3ccccc3)C[C@@H]1O2 | 12 | 3
13 | O=C(NC1CC1)[C@@H]1O[C@H]2CN(Cc3ccccc3)C[C@@H]1O2 | 13 | 3
14 | C#CCNC(=O)[C@@H]1O[C@H]2CN(Cc3ccccc3)C[C@@H]1O2 | 13 | 3
15 | O=C(NC1CCCCC1)[C@@H]1O[C@@]2(c3ccccc3)CN(C(c3ccccc3)c3ccccc3)C(=O)[C@@H]1O2 | 0 | 0
16 | CC(NC(=O)[C@@H]1O[C@H]2CN(Cc3ccccc3)C(=O)[C@@H]1O2)c1ccccc1 (stereo partly specified) | 87 | 22
17 | CC(C)CCNC(=O)[C@@H]1O[C@@H]2O[C@H]1C(=O)N(Cc1ccccc1)[C@H]2Cc1ccccc1 | 87 | 29
18 | O=C(NCC(F)(F)F)[C@@H]1O[C@H]2CN(Cc3ccccc3)C(=O)[C@@H]1O2 | 87 | 22
19 | CCCNC(=O)[C@@H]1O[C@@]2(c3ccccc3)CN(C(c3ccccc3)c3ccccc3)C[C@@H]1O2 | 12 | 3
20 | O=C([C@@H]1O[C@H]2CN(Cc3ccccc3)C[C@@H]1O2)N1CCCCC1 | 6 | 2
21 | CC(NC(=O)[C@@H]1O[C@@]2(c3ccccc3)CN(C(c3ccccc3)c3ccccc3)C(=O)[C@@H]1O2)c1ccccc1 (stereo partly specified) | 0 | 0
22 | O=C([C@@H]1O[C@@H]2O[C@H]1C(=O)N(Cc1ccccc1)[C@H]2Cc1ccccc1)N1CCN(CCO)CC1 | 40 | 13
23 | O=C([C@@H]1O[C@H]2CN(Cc3ccccc3)C[C@@H]1O2)N1CCSCC1 | 6 | 2
24 | CC(C)C[C@@H](CO)NC(=O)[C@@H]1O[C@@H]2O[C@H]1C(=O)N(Cc1ccccc1)[C@H]2Cc1ccccc1 | 87 | 17
25 | O=C(NCc1ccccc1)[C@@H]1O[C@H]2CN(Cc3ccccc3)C(=O)[C@@H]1O2 | 18 | 4
26 | O=C([C@@H]1O[C@@H]2O[C@H]1C(=O)N(Cc1ccccc1)[C@H]2Cc1ccccc1)N1CCSCC1 | 40 | 13
27 | CCCCNC(=O)[C@@H]1O[C@H]2CN(Cc3ccccc3)C(=O)[C@@H]1O2 | 18 | 4

Other lines, results leading:

Row | inhibition [1] [%] | inhibition [2] [%] | SMILES
28 | 18 | 4 | CC(C)CNC(=O)[C@@H]1O[C@H]2CN(Cc3ccccc3)C(=O)[C@@H]1O2
29 | 0 | 0 | CCCCCNC(=O)[C@@H]1O[C@@]2(c3ccccc3)CN(C(c3ccccc3)c3ccccc3)C(=O)[C@@H]1O2
30 | 12 | 3 | C#CCNC(=O)[C@@H]1O[C@@]2(c3ccccc3)CN(C(c3ccccc3)c3ccccc3)C[C@@H]1O2
31 | 87 | 22 | CCCCCNC(=O)[C@@H]1O[C@H]2CN(Cc3ccccc3)C(=O)[C@@H]1O2
32 | 87 | 17 | O=C([C@@H]1O[C@@H]2O[C@H]1C(=O)N(Cc1ccccc1)[C@H]2Cc1ccccc1)N1CCCNCC1
33 | 87 | 17 | CN(CCN)C(=O)[C@@H]1O[C@@H]2O[C@H]1C(=O)N(Cc1ccccc1)[C@H]2Cc1ccccc1
34 | 19 | 5 | O=C([C@@H]1O[C@@]2(c3ccccc3)CN(C(c3ccccc3)c3ccccc3)C(=O)[C@@H]1O2)N1CCOCC1
35 | 13 | 3 | CCCNC(=O)[C@@H]1O[C@H]2CN(Cc3ccccc3)C[C@@H]1O2
36 | 87 | 17 | CCOC(=O)N1CCN(C(=O)[C@@H]2O[C@@H]3O[C@H]2C(=O)N(Cc2ccccc2)[C@H]3Cc2ccccc2)CC1
37 | 23 | 6 | O=C([C@@H]1O[C@@]2(c3ccccc3)CN(C(c3ccccc3)c3ccccc3)C[C@@H]1O2)N1CCSCC1
38 | 57 | 28 | COC(=O)[C@H](CC(C)C)N1C[C@@]2(C)O[C@H](C(=O)N3CCN(Cc4ccccc4)CC3)[C@H](O2)C1=O
39 | 42 | 8 | CC(NC(=O)[C@@H]1O[C@@H]2O[C@H]1C(=O)N(Cc1ccccc1)[C@H]2Cc1ccccc1)c1ccccc1 (stereo partly specified)
40 | 13 | 3 | CC(C)CCNC(=O)[C@@H]1O[C@H]2CN(Cc3ccccc3)C[C@@H]1O2
41 | 18 | 4 | CNC(=O)[C@@H]1O[C@H]2CN(Cc3ccccc3)C(=O)[C@@H]1O2
42 | 18 | 4 | NC(=O)C1O[C@H]2CN(Cc3ccccc3)C(=O)[C@@H]1O2 (single isomer, unassigned)
43 | 42 | 8 | C#CCNC(=O)[C@@H]1O[C@@H]2O[C@H]1C(=O)N(Cc1ccccc1)[C@H]2Cc1ccccc1
44 | 73 | 36 | O=C(NC1CCCCC1)[C@@H]1O[C@@H]2O[C@H]1C(=O)N(Cc1ccccc1)[C@H]2Cc1ccccc1
45 | 23 | 6 | CN(CCN)C(=O)[C@@H]1O[C@@]2(c3ccccc3)CN(C(c3ccccc3)c3ccccc3)C[C@@H]1O2
46 | 19 | 5 | CCOC(=O)N1CCN(C(=O)[C@@H]2O[C@@]3(c4ccccc4)CN(C(c4ccccc4)c4ccccc4)C(=O)[C@@H]2O3)CC1
47 | 6 | 2 | CN(CCN)C(=O)[C@@H]1O[C@H]2CN(Cc3ccccc3)C[C@@H]1O2
48 | 87 | 29 | O=C(NC1CC1)[C@@H]1O[C@@H]2O[C@H]1C(=O)N(Cc1ccccc1)[C@H]2Cc1ccccc1
